Laboratory results from ChEMBL document CHEMBL4017529, “Rational Design of Selective Adenine-Based Scaffolds for Inactivation of Bacterial Histidine Kinases” (J Med Chem, 2017).
One block for each molecule: values may come before it. Activity calls are given as the source filed them. The calls are words filed in the database; no cut-off is given here.

What was measured:
Thermotoga maritima [1] = experiment: Induction of Thermotoga maritima His-tagged HK853 expressed in Escherichia coli BL21(DE3)pLysS Rosetta aggregation at 100 uM after 30 mins by PAGE analysis
Procedure, shortened: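 Samples were run on 7.5% native-PAGE and silver stained. Aggregation was scored as loss of the dimeric HK853 band. NH125 served as positive aggregation control.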

[2] = Selectivity ratio of IC50 for human full length C-terminal His-tagged Hsp90 alpha expressed in Escherichia coli to IC50 for Thermotoga maritima His-tagged HK853 expressed in Escherichia coli BL21(DE3)pLysS Rosetta
Thermotoga maritima [3] = experiment: Induction of Thermotoga maritima His-tagged HK853 expressed in Escherichia coli BL21(DE3)pLysS Rosetta aggregation at […] after 30 mins by PAGE analysis
[4] = biological target: T1, Heat shock protein HSP 90-alpha (Homo sapiens, UniProt P07900); experiment: Inhibition of full length human C-terminal His-tagged Hsp90 alpha expressed in Escherichia coli at […] by fluorescence polarization assay relative to control
[5] = biological target: T1, Heat shock protein HSP 90-alpha; experiment: Inhibition of full length human C-terminal His-tagged Hsp90 alpha expressed in Escherichia coli by fluorescence polarization assay
Thermotoga maritima [6] = experiment: Inhibition of ATPgammaS-BODIPY binding to Thermotoga maritima His-tagged HK853 expressed in Escherichia coli BL21(DE3)pLysS Rosetta at […] preincubated for 30 mins prior to ATPgammaS-BODIPY addition measured after 1 hr by […] SDS-PAGE analysis
Thermotoga maritima [7] = experiment: Binding affinity to Thermotoga maritima His-tagged HK853 D411A mutant expressed in Escherichia coli BL21(DE3)pLysS Rosetta assessed as change in melting temperature at 1 mM by SYPRO orange dye based differential scanning fluorimetric analysis
Thermotoga maritima [8] = experiment: Binding affinity to wild type Thermotoga maritima His-tagged HK853 expressed in Escherichia coli BL21(DE3)pLysS Rosetta assessed as change in melting temperature at 1 mM by SYPRO orange dye based differential scanning fluorimetric analysis
Procedure, shortened: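 Wild-type HK853 at 2–5 µM final in reaction buffer, with SYPRO orange at 5x final. Compound was added at 1 mM final from a 25 mM DMSO stock; the control got DMSO alone. Reactions were 25 µL, made up on ice. Melt ran 20–95 °C at 1 °C min⁻¹ with HEX-filter fluorescence. Tm came from the melt curves, and ΔTm was taken against the control.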

[9] = Inhibition of BODIPY-FL-ATPgammaS binding to Thermotoga maritima His-tagged HK853 expressed in Escherichia coli BL21(DE3)pLysS Rosetta preincubated for 30 mins followed by 1 hr incubation by SDS-PAGE in-gel fluorescence assay
Thermotoga maritima [10] = experiment: Induction of Thermotoga maritima His-tagged HK853 aggregation expressed in Escherichia coli BL21(DE3)pLysS Rosetta at >= […] after 30 mins by PAGE analysis

Structure (SMILES): NS(=O)(=O)c1ccc(CCNc2ncnc3[nH]cnc23)cc1
Activity (Thermotoga maritima [1]): Active

Structure (SMILES): FC(F)(F)c1cccnc1N1CCN(c2[nH]cnc3ncnc2-3)CC1
Activity (Thermotoga maritima [1]): Active

Structure (SMILES): C=CCSc1ncnc2[nH]cnc12
Activity (Thermotoga maritima [1]): Active

Structure (SMILES): COc1ccccc1N1CCN(c2[nH]cnc3ncnc2-3)CC1
Activity (Thermotoga maritima [1]): Active

Structure (SMILES): Clc1ccc(CSc2[nH]cnc3ncnc2-3)cc1
Activity (Thermotoga maritima [1]): Active

Structure (SMILES): CC1CCN(c2ncnc3[nH]cnc23)CC1
Activity (Thermotoga maritima [1]): Active

Structure (SMILES): CC[C@@H](Nc1ncnc2nc[nH]c12)c1nc2cccc(F)c2c(=O)n1-c1ccccc1
inhibition (Thermotoga maritima [6]): inactive

Structure (SMILES): c1ccc(CCNc2ncnc3[nH]cnc23)cc1
inhibition [4]: > 45%

Structure (SMILES): CCCN(CCC)c1[nH]cnc2ncnc1-2
Ratio IC50 [2]: 10 to 2000 | inhibition [4]: > 45% | ΔTm (Thermotoga maritima [7]): < 2 °C | ΔTm (Thermotoga maritima [8]): 10 °C

Structure (SMILES): Nc1ncnc2c1ncn2[C@@H]1O[C@H](COP(=O)(O)OP(=O)(O)O)[C@@H](O)[C@H]1O [ADENOSINE DIPHOSPHATE]
IC50 [9]: 2.4 µM | ΔTm (Thermotoga maritima [7]): < 2 °C | ΔTm (Thermotoga maritima [8]): 10 °C

Structure (SMILES): C=CC(=O)N1CCC[C@H](n2nc(-c3ccc(Oc4ccccc4)cc3)c3c(N)ncnc32)C1
inhibition (Thermotoga maritima [6]): inactive

Structure (SMILES): c1ccc(N2CCN(c3ncnc4[nH]cnc34)CC2)nc1
Activity (Thermotoga maritima [1]): Active

Structure (SMILES): Nc1ncnc2c1ncn2[C@@H]1O[C@H](COP(=O)(O)OP(=O)(O)OP(=O)(O)O)[C@@H](O)[C@H]1O [ADENOSINE TRIPHOSPHATE]
IC50 [9]: 27 µM

Structure (SMILES): Brc1cccc(CSc2ncnc3[nH]cnc23)c1
Activity (Thermotoga maritima [1]): Active

Structure (SMILES): Nc1ncnc2c1ncn2[C@@H]1O[C@H](COP(=O)(O)O)[C@@H](O)[C@H]1O [ADENOSINE PHOSPHATE]
IC50 [9]: 1030 µM

Structure (SMILES): COc1ccc(OC)c(NC(=O)CSc2ncnc3[nH]cnc23)c1
Activity (Thermotoga maritima [1]): Active

Structure (SMILES): c1ccc(Nc2ncnc3[nH]cnc23)cc1
Activity (Thermotoga maritima [10]): inactive

Structure (SMILES): Brc1ccc(CSc2[nH]cnc3ncnc2-3)cc1
Activity (Thermotoga maritima [1]): Active

Continued, values first:

Ratio IC50 [2]: 10 to 2000 | Activity (Thermotoga maritima [3]): inactive | inhibition [4]: > 45% | IC50 [5]: > 1250 µM
Structure (SMILES): Cn1cnc2c(N)nc(Cl)nc21

Activity (Thermotoga maritima [1]): Active
Structure (SMILES): Nc1ncnc2c1ncn2CCN1CCOCC1

Ratio IC50 [2]: 10 to 2000
Structure (SMILES): CC1CC(Nc2ncnc3[nH]cnc23)CC(C)(C)C1 (centres undefined)

Activity (Thermotoga maritima [1]): Active
Structure (SMILES): c1ccc(CSc2ncnc3[nH]cnc23)cc1

Activity (Thermotoga maritima [1]): Active
Structure (SMILES): Clc1ccccc1CSc1ncnc2[nH]cnc12

inhibition [4]: > 45%
Structure (SMILES): Nc1nc(Cl)nc2c1ncn2[C@@H]1O[C@H](CO)[C@@H](O)[C@H]1O

Activity (Thermotoga maritima [1]): Active
Structure (SMILES): Clc1c(CSc2ncnc3[nH]cnc23)ccc2c1OCO2

Activity (Thermotoga maritima [1]): Active
Structure (SMILES): Cc1ccccc1OCn1cnc2c(N)ncnc21
